Series [1] is classed as cell-based.
In series [2] the test system is T98G cells. Description: Cellular uptake and distribution by fluorescence imaging. In kind it is cell-based. An outline of the steps: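 T98G cells incubated with the test peptide at 100 or 200 μM and imaged by confocal fluorescence microscopy after 2 h. Counterstains used: Hoechst 33342 for nuclei, fibrillarin immunofluorescence for nucleoli, and ER Tracker. Localisation to lysosomes was also assessed.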

Series [3] is described as follows: CD spectra, secondary structure inferred by DichroWeb. In kind it is physicochemical. To be noted: 200 μM.
The test system of series [4] is phospho-Ser139-H2AX (γH2AX). Description: Immunofluorescence of γH2AX. In kind it is cell-based. To be noted: T98G cells, 200 μM, 2 h.
Series [5] has as its system RNA extracted from T98G cells. Description: Interaction with total RNA extracted from T98G cells in PBS buffer.
Another series concerns HeLa. Description: Nucleolus targeting in HeLa cells. Type of series: cell-based.
In a further series the test system is MES-SA/Dx5. Description: Nucleolus targeting in MES-SA/Dx5 cells. In kind it is cell-based.
The test system of the next series is Saos-2. Description: Nucleolus targeting in Saos-2 cells. Type of series: cell-based.
Series [6] deals with T98G cells. The settings on record: 50 uM; cited from earlier work.

SMILES strings stand for the structures. Square brackets hold non-standard residues; d marks the D form. Peptide text beside a SMILES is read from it. * marks the point of attachment. Acetyl(thymin-1-yl) = Cc1cn(CC(=O)*)c(=O)[nH]c1=O; NBD = O=[N+]([O-])c1ccc(*)c2nonc12

Regarding `Cc1cn(CC(=O)N[C@H](Cc2ccccc2)C(=O)N[C@H](Cc2ccccc2)C(=O)N[C@H](CCCCN)C(=O)N[C@H](CCCCN)C(=O)N[C@H](Cc2ccccc2)C(=O)N[C@H](CCCCN)C(=O)N[C@H](CC(C)C)C(=O)N[C@H](CCCCN)C(=O)N[C@H](CC(C)C)C(=O)N[C@H](CCCCNc2ccc([N+](=O)[O-])c3nonc23)C(=O)O)c(=O)[nH]c1=O` [D-1] ({Acetyl(thymin-1-yl)}-[dF][dF][dK][dK][dF][dK][dL][dK][dL][dK](NBD)-OH; N-terminus and C-terminus assumed), it took 86.2 µM to reach half-maximal inhibition in [1] (IC50). The Cell entry result in the series with T98G cells [2] (100 μM, fluorescence imaging) was “hardly enters the cells”. Also, in the series on T98G cells [2] (200 μM, 2 h, fluorescence imaging), the Cellular distribution result is recorded as “bright fluorescent puncta in cell nucleus”. Besides, the Lysosomal localisation result with T98G cells [2] (200 μM, fluorescence imaging) is listed as “only slightly localized in the lysosome”. Besides, the “Cellular uptake at 4 °C” value in the series on T98G cells [2] (4 °C, 1 h) is given as “hardly exhibit any fluorescence”. In [3], this molecule came in with an unordered structures content of 28%, a α-helix content of 36%, a β-sheet content of 13% and a β-turns content of 23%. For the same molecule, the “γH2AX foci formation (DNA damage)” value in series [4] was “leads to γH2AX foci formation”. In addition, in series [5], the “Interaction with RNA” value is “form precipitates that resist ribonuclease”. Moreover, in the series with HeLa, the Nucleolus targeting result was “able to target nucleoli”. Further, the Nucleolus targeting entry with MES-SA/Dx5 is reported as “able to target nucleoli”. For the same molecule, the Nucleolus targeting result in the series on Saos-2 is “able to target nucleoli”. Besides, in the series with T98G cells [6], the “Effect on cells at low concentration” value is recorded as “innocuous to the cells”.

The values above are taken from PMC6800822 (Bioconjugate chemistry, 2019).
